Active and inactive are the calls of the source. The calls are words filed in the database; no cut-off is given here.
Columns and labels:
[1] = target: Tubulin; assay: Inhibition of tubulin polymerization; type: functional, Homo sapiens
Method in brief: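 Tubulin 10 µM in 0.8 M monosodium glutamate (pH 6.6), preincubated 15 min at 30 °C with varying drug, chilled on ice, then GTP added to 0.4 mM. Turbidity followed at 350 nm for 20 min at 30 °C. Extent of assembly measured and IC50 derived.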

[2] = system: MCF7; assay: Inhibition of growth of MCF7 cells; type: functional, cell-based; details: Homo sapiens
[3] = system: SCLC; assay: Inhibition of growth of SCLC cells; type: functional, cell-based; details: Homo sapiens
[4] = target: Tubulin (Homo sapiens) (UniProt P68371+Q9H4B7+P0DPH7+P68366+Q13509+Q71U36+P04350+Q3ZCM7+P07437+P68363+Q9BQE3+Q6PEY2+Q13885+Q9BVA1+Q9BUF5); assay: Displacement of [3H]colchicine from tubulin; type: protein-complex assay; details: concentration not given here
Method in brief: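 [3H]Colchicine 5.0 µM with 1.0 µM tubulin and 5.0 µM inhibitor, incubated 10 min at 37 °C. Result given as % inhibition of colchicine binding.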

[5] = target: Heat shock protein HSP 90-alpha (Homo sapiens) (UniProt P07900); assay: Binding affinity to Hsp90-alpha by fluorescent polarization assay
Method in brief: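 Fluorescence polarization competition with recombinant Hsp90α (30 nM) and GM-BODIPY (fluorescent geldanamycin, 5 nM) in 20 mM K-HEPES pH 7.3, 50 mM KCl, 5 mM MgCl2, 20 mM Na2MoO4, 0.01% NP40, 0.1 mg/mL bovine gamma globulin, 2 mM DTT. Shaken 24 h at 4 °C, mP read. EC50 = competitor concentration displacing 50% of probe.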

SMILES	IC50 [1] [nM]	IC50 [2] [nM]	inhibition [4] [%]	Activity [5]	IC50 [3] [nM]
CCOC(=O)c1[nH]c2ccccc2c1Sc1cc(OC)c(OC)c(OC)c1			51		
COC(=O)c1[nH]c2cccc(OC)c2c1Sc1ccccc1	> 40000	> 2500			
CCOC(=O)c1[nH]c2ccccc2c1Sc1ccc(OC)cc1	> 40000	> 2500			> 10000
CCC(C)OC(=O)c1[nH]c2ccccc2c1Sc1ccccc1 (centres undefined)	> 40000	> 2500			
COC(=O)c1[nH]c2ccc(Cl)cc2c1S(=O)(=O)c1ccc(OC)cc1	> 40000	> 2500			
CCOC(=O)c1[nH]c2cc(OC)c(OC)cc2c1S(=O)(=O)c1ccccc1	> 40000	> 2500			
CCCCOC(=O)c1[nH]c2ccccc2c1Sc1ccccc1	> 40000	> 2500			
COC(=O)c1[nH]c2ccc(OC)cc2c1S(=O)(=O)c1ccccc1	> 40000	> 2500			
CCOC(=O)c1[nH]c2ccc(OC)cc2c1Sc1ccc(OC)cc1	> 40000	> 2500			> 10000
COC(=O)c1[nH]c2cc(OC)ccc2c1Sc1ccccc1	> 40000	> 2500			
COC(=O)c1[nH]c2ccc(Cl)cc2c1Sc1cc(OC)c(OC)c(OC)c1			57	inactive	
CC(C)(C)OC(=O)c1[nH]c2ccccc2c1Sc1ccccc1	> 40000	> 2500			
COC(=O)c1[nH]c2cc(OC)c(OC)cc2c1Sc1cc(OC)c(OC)c(OC)c1	> 40000	1600			
O=C(OCc1ccccc1)c1[nH]c2ccccc2c1Sc1ccccc1	> 40000	> 2500			

Now from value to molecule, other results behind:

IC50 [1] [nM]	IC50 [2] [nM]	inhibition [4] [%]	Activity [5]	SMILES	IC50 [3] [nM]
> 40000	> 2500			COC(=O)c1[nH]c2ccc(Cl)cc2c1S(=O)(=O)c1ccccc1OC	
2200	34	82		COC(=O)c1[nH]c2ccc(Cl)cc2c1Sc1cc(OC)cc(OC)c1	18
14000	> 2500			CCOC(=O)c1[nH]c2cc(OC)c(OC)cc2c1Sc1ccccc1	
16000	350			CCOC(=O)c1[nH]c2ccc(OC)cc2c1Sc1ccccc1OC	2200
> 40000	> 2500			CCCOC(=O)c1[nH]c2ccccc2c1Sc1ccccc1	
> 40000	> 2500			CC(C)CCOC(=O)c1[nH]c2ccccc2c1Sc1ccccc1	
3100	280	39		CCOC(=O)c1[nH]c2ccc(OC)cc2c1Sc1cccc(OC)c1	584
18000	> 2500			CC(C)OC(=O)c1[nH]c2ccccc2c1Sc1ccccc1	
1800	330	53		COC(=O)c1[nH]c2ccc(Cl)cc2c1Sc1cccc(OC)c1	3200
2900	150	48		CCOC(=O)c1[nH]c2ccccc2c1Sc1cccc(OC)c1	585
22000	1000			CCOC(=O)c1[nH]c2cc(OC)c(OC)cc2c1Sc1cc(OC)c(OC)c(OC)c1	
2200	110	53		CCOC(=O)c1[nH]c2ccc(Cl)cc2c1Sc1cc(OC)c(OC)c(OC)c1	93
4200	1300	34		COC(=O)c1[nH]c2ccc(Cl)cc2c1Sc1ccccc1OC	7000
12000	> 2500			CCOC(=O)c1[nH]c2ccccc2c1Sc1ccccc1OC	
31000	> 2500			COC(=O)c1[nH]c2ccc(Cl)cc2c1S(=O)(=O)c1cccc(OC)c1	> 10000
2400	46	71		CCOC(=O)c1[nH]c2ccc(OC)cc2c1Sc1cc(OC)c(OC)c(OC)c1	
4500	120	32		COC(=O)c1[nH]c2ccc([N+](=O)[O-])cc2c1Sc1cc(OC)c(OC)c(OC)c1	

From ChEMBL document CHEMBL1149381, “New arylthioindoles: potent inhibitors of tubulin polymerization. 2. Structure-activity relationships and molecular modeling studies” (J Med Chem, 2006)
